Test results published in ChEMBL document CHEMBL1255300, “Pharmacodynamics of the antibacterial effect and emergence of resistance to tomopenem, formerly RO4908463/CS-023, in an in vitro pharmacokinetic model of Staphylococcus aureus infection” (Antimicrob Agents Chemother, 2008).
Activity calls are given as the source filed them. No cut-off for these calls is given here.

How the values were obtained:
[1] = tested on: Staphylococcus aureus; test: Antibacterial activity against methicillin-resistant Staphylococcus aureus 33829 infected in in vitro pharmacokinetic model assessed as reduction in viable count at 1500 mg, iv every 8 hrs measured after 48 hrs using 10^6 CFU/ml inoculum; format: functional
Method in brief: (§1)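 Single-compartment dilutional in vitro PK model, 10% Mueller-Hinton broth, 37°C, stirred, dilution 132 ml/h. […] Inoculum 10^6 CFU/ml (added 45 min pre-dose) or 10^8 CFU/ml (run overnight). Viable counts by spiral plating, beta-lactamase neutralization, detection limit 10^2 CFU/ml. At least triplicate.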

[2] = tested on: Serum; test: Drug level in human serum at 700 mg; format: ADME, cell-free
[3] = tested on: Staphylococcus aureus; test: T>MIC for 4-log drop in count in methicillin-resistant Staphylococcus aureus 33922 in in vitro pharmacokinetic model after 24 hrs using 10^8 CFU/ml inoculum; format: functional
[4] = tested on: Staphylococcus aureus; test: T>MIC for 1-log drop in count in methicillin-resistant Staphylococcus aureus 33815 in in vitro pharmacokinetic model after 24 hrs using 10^8 CFU/ml inoculum; format: functional
[5] = tested on: Staphylococcus aureus; test: T>MIC for static effect in methicillin-sensitive Staphylococcus aureus 5956 in in vitro pharmacokinetic model after 24 hrs using 10^6 CFU/ml inoculum; format: functional
[6] = tested on: Staphylococcus aureus; test: T>MIC for 2-log drop in count in methicillin-resistant Staphylococcus aureus 33827 in in vitro pharmacokinetic model after 24 hrs using 10^8 CFU/ml inoculum; format: functional
[7] = tested on: Staphylococcus aureus; test: T>MIC for 4-log drop in count in methicillin-resistant Staphylococcus aureus 33827 in in vitro pharmacokinetic model after 24 hrs using 10^8 CFU/ml inoculum; format: functional
[8] = tested on: Staphylococcus aureus; test: Antibacterial activity against methicillin-sensitive Staphylococcus aureus 5956 infected in in vitro pharmacokinetic model assessed as reduction in viable count at 750 mg, iv every 8 hrs measured after 36 hrs using 10^6 CFU/ml inoculum; format: functional
[9] = tested on: Staphylococcus aureus; test: Antibacterial activity against methicillin-resistant Staphylococcus aureus 33815 infected in in vitro pharmacokinetic model assessed as time required to 99.9% killing at 750 mg, iv every 8 hrs using 10^6 CFU/ml inoculum; format: functional
[10] = tested on: Staphylococcus aureus; test: Antibacterial activity against methicillin-resistant Staphylococcus aureus 33820 infected in in vitro pharmacokinetic model assessed as reduction in viable count at 750 mg, iv every 8 hrs measured after 36 hrs using 10^6 CFU/ml inoculum; format: functional
Method in brief: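 Single-compartment dilutional in vitro PK model, 37°C, stirred, in 10% Mueller-Hinton broth. […] Inoculum 10^6 CFU/ml from a 24-h plate culture was added 45 min before dosing. Viable counts by spiral plating on nutrient agar with β-lactamase neutralization. Log change was taken from time 0; detection limit 10^2 CFU/ml; at least triplicate.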

[11] = tested on: Staphylococcus aureus; test: Antibacterial activity against methicillin-sensitive Staphylococcus aureus 5956 infected in in vitro pharmacokinetic model assessed as time required to 99% killing at 750 mg, iv every 8 hrs using 10^6 CFU/ml inoculum; format: functional
[12] = tested on: Staphylococcus aureus; test: Antibacterial activity against methicillin-resistant Staphylococcus aureus 33922 in in vitro pharmacokinetic model assessed as viable count at 2 times of MIC; format: functional
[13] = tested on: Staphylococcus aureus; test: Antibacterial activity against methicillin-resistant Staphylococcus aureus 33921 infected in in vitro pharmacokinetic model assessed as reduction in viable count at 750 mg, iv every 8 hrs measured after 36 hrs using 10^6 CFU/ml inoculum; format: functional
[14] = tested on: Staphylococcus aureus; test: Antibacterial activity against methicillin-resistant Staphylococcus aureus 33922 infected in in vitro pharmacokinetic model assessed as reduction in viable count at 750 mg, iv every 8 hrs measured after 36 hrs using 10^8 CFU/ml inoculum; format: functional
[15] = tested on: Staphylococcus aureus; test: Antibacterial activity against methicillin-resistant Staphylococcus aureus 33820 assessed as viable count at 2 times of MIC after 24 hrs using 10^6 CFU/ml inoculum; format: functional, organism-based
[16] = tested on: Staphylococcus aureus; test: T>MIC for 4-log drop in count in methicillin-resistant Staphylococcus aureus 33922 in in vitro pharmacokinetic model after 24 hrs using 10^6 CFU/ml inoculum; format: functional
[17] = tested on: Staphylococcus aureus; test: Antibacterial activity against methicillin-resistant Staphylococcus aureus 33829 assessed as viable count at 2 times of MIC after 24 hrs using 10^6 CFU/ml inoculum; format: functional, organism-based
[18] = tested on: Staphylococcus aureus; test: AUBKC (0 to 24 hrs) in methicillin-resistant Staphylococcus aureus 33922 infected in in vitro pharmacokinetic model at 1500 mg, iv every 8 hrs using 10^8 CFU/ml inoculum; format: functional
Method in brief: (§2)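 Single-compartment dilutional in vitro PK model at 37°C in 10% Mueller-Hinton broth, stirred, flow 132 ml/h. […] Inoculum 10^6 CFU/ml added 45 min before dosing, or 10^8 CFU/ml run overnight. Viable counts with β-lactamase neutralisation. AUBKC by log-linear trapezoidal rule, at least triplicate.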

[19] = tested on: Staphylococcus aureus; test: Antibacterial activity against methicillin-resistant Staphylococcus aureus 33827 infected in in vitro pharmacokinetic model assessed as reduction in viable count at 1500 mg, iv every 8 hrs measured after 36 hrs using 10^8 CFU/ml inoculum; format: functional; method in brief: as §1
[20] = tested on: Staphylococcus aureus; test: AUBKC (0 to 48 hrs) in methicillin-resistant Staphylococcus aureus 33820 infected in in vitro pharmacokinetic model at 1500 mg, iv every 8 hrs using 10^6 CFU/ml inoculum; format: functional; method in brief: as §2
[21] = tested on: Staphylococcus aureus; test: Antibacterial activity against methicillin-sensitive Staphylococcus aureus 5956 assessed as viable count at 2 times of MIC after 24 hrs using 10^6 CFU/ml inoculum; format: functional, organism-based
[22] = tested on: Staphylococcus aureus; test: Antibacterial activity against methicillin-resistant Staphylococcus aureus 33922 infected in in vitro pharmacokinetic model assessed as reduction in viable count at 1500 mg, iv every 8 hrs measured after 48 hrs using 10^6 CFU/ml inoculum; format: functional
[23] = tested on: Staphylococcus aureus; test: Antibacterial activity against methicillin-resistant Staphylococcus aureus 33922 infected in in vitro pharmacokinetic model assessed as time required to 99% killing at 750 mg, iv every 8 hrs using 10^8 CFU/ml inoculum; format: functional
[24] = tested on: Staphylococcus aureus; test: AUBKC (0 to 24 hrs) in methicillin-resistant Staphylococcus aureus 33922 infected in in vitro pharmacokinetic model at 1500 mg, iv every 8 hrs using 10^6 CFU/ml inoculum; format: functional; method in brief: as §2
[25] = tested on: Staphylococcus aureus; test: Antibacterial activity against methicillin-resistant Staphylococcus aureus 33922 infected in in vitro pharmacokinetic model assessed as reduction in viable count at 750 mg, iv every 8 hrs measured after 48 hrs using 10^8 CFU/ml inoculum; format: functional
[26] = tested on: Staphylococcus aureus; test: Antibacterial activity against methicillin-sensitive Staphylococcus aureus 5956 infected in in vitro pharmacokinetic model assessed as reduction in viable count at 750 mg, iv every 8 hrs measured after 48 hrs using 10^6 CFU/ml inoculum; format: functional
[27] = tested on: Staphylococcus aureus; test: AUBKC (0 to 24 hrs) in methicillin-resistant Staphylococcus aureus 33820 infected in in vitro pharmacokinetic model at 1500 mg, iv every 8 hrs using 10^6 CFU/ml inoculum; format: functional; method in brief: as §2
[28] = tested on: Staphylococcus aureus; test: AUBKC (0 to 24 hrs) in methicillin-resistant Staphylococcus aureus 33922 infected in in vitro pharmacokinetic model at 750 mg, iv every 8 hrs using 10^6 CFU/ml inoculum; format: functional; method in brief: as §2
[29] = tested on: Staphylococcus aureus; test: Antibacterial activity against methicillin-resistant Staphylococcus aureus 33922 assessed as viable count at 2 times of MIC after 24 hrs using 10^6 CFU/ml inoculum; format: functional, organism-based

C[C@@H](O)[C@H]1C(=O)N2C(C(=O)O)=C(S[C@H]3C[C@@H](C(=O)N4CC[C@H](NC(=O)CNC(=N)N)C4)N(C)C3)[C@H](C)[C@H]12 [TOMOPENEM] was tested, and the log10CFU/ml [1] was 3.8, the Drug uptake [2] was 44 mg/L and the “fT>MIC” value [3] was 15%. For the same compound, the “fT>MIC” value [4] was 1%, the “fT>MIC” value [5] was 6% and the “fT>MIC” value [6] was 39.6%. The “fT>MIC” value [7] was 79.1%, the log10CFU/ml [8] was 4.5 and the Time [9] was 12 h. For the same compound, the log10CFU/ml [10] was 4.2, the Time [11] was 4 h and the log10CFU/ml [12] was 8.3. For the same compound, the log10CFU/ml [13] was 3.9, the log10CFU/ml [14] was 5.5 and the Activity [15] was “inactive”. For the same compound, the “fT>MIC” value [16] was 21.5%, the Activity [17] was “inactive” and the AUBC [18] was 100.1 log10CFU/ml.hr. The log10CFU/ml [19] was 6, the AUBC [20] was 23.4 log10CFU/ml.hr and the Activity [21] was “inactive”. The log10CFU/ml [22] was 4.2, the Time [23] was 12 h and the AUBC [24] was 16.9 log10CFU/ml.hr. For the same compound, the log10CFU/ml [25] was 5.8, the log10CFU/ml [26] was 4.5 and the AUBC [27] was 23.4 log10CFU/ml.hr. The AUBC [28] was 20.2 log10CFU/ml.hr and the Activity [29] was “inactive”.
